This passage reports IC50 results from ChEMBL document CHEMBL1833789, “Inhibition of xc⁻ transporter-mediated cystine uptake by sulfasalazine analogs” (Bioorg Med Chem Lett, 2011).

SMILES strings stand for the structures.

The target of this assay is T1, Cystine/glutamate transporter (Homo sapiens, UniProt Q9UPY5).
T1 sequence (Q9UPY5 whole entry): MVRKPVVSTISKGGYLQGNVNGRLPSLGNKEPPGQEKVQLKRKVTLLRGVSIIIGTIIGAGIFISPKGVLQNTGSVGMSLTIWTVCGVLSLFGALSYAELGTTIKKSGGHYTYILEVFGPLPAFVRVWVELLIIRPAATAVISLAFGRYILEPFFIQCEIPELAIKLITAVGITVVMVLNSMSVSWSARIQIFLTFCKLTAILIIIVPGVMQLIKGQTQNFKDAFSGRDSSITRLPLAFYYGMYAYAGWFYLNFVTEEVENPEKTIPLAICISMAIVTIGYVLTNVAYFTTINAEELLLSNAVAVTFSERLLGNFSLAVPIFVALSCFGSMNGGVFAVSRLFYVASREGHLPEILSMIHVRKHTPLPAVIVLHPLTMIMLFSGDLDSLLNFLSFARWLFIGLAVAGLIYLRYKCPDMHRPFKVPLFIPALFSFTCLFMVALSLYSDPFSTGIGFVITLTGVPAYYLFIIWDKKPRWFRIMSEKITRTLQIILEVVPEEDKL
The experiment in a line: Inhibition of xc-cystine-glutamate antiporter-mediated cystine uptake in human U87 cells using L-[14C]cystine as substrate after 15 mins by liquid scintillation counting. The class given is cell-based, U-87MG ATCC. Put shortly:
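U87 human glioblastoma-astrocytoma cells, seeded at 0.067 × 10^6 per well and grown 6 days to confluency. Washed with pre-warmed sodium-free choline-chloride uptake buffer (HEPES 10 mM, pH 7.4), then given 80 µM L-[14C(U)]-cystine at 37 °C with or without inhibitor at various concentrations. Uptake stopped by three ice-cold washes, cells lysed in 0.1 N NaOH, counts normalized to protein.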
Broadly, the IC50 is the concentration at which inhibition is half-maximal. Lower therefore signals greater potency. In turn, `O=C(O)c1cccc(C#Cc2ccccc2)c1` returned a half-maximal inhibitory concentration (IC50) of 270 µM.

For `O=C(O)c1cc(CCc2ccc(S(=O)(=O)Nc3ccccn3)cc2)ccc1O`, the midpoint of inhibition, the IC50, lay at 700 µM. The value for `COC(=O)c1cc(/C=C/c2ccc(S(=O)(=O)Nc3ccccn3)cc2)ccc1O` was 900 µM; that for `Nc1ccc(O)c(C(=O)O)c1` [MESALAMINE] was greater than 1000 µM; that for `O=C(O)c1cc(/N=N/c2ccc(S(=O)(=O)Nc3ccccn3)cc2)ccc1O` [SULFASALAZINE] was 30 µM.

On to `Nc1ccc(S(=O)(=O)Nc2ccccn2)cc1` [SULFAPYRIDINE], for which the 50% inhibitory concentration (IC50) is greater than 1000 µM. The same measure for `COC(=O)c1cc(C#Cc2ccc(S(=O)(=O)Nc3ccccn3)cc2)ccc1O`: greater than 1000 µM; for `N[C@H](C(=O)O)c1ccc(C(=O)O)cc1`: 15 µM. The value for `COC(=O)c1cc(CCc2ccc(S(=O)(=O)Nc3ccccn3)cc2)ccc1O` was greater than 1000 µM. The same measure for `Cc1cccnc1NS(=O)(=O)c1ccc(C#Cc2ccc(O)c(C(=O)O)c2)cc1` [SUSALIMOD]: 70 µM; for `O=C(O)c1cc(C#Cc2ccccc2)ccc1O`: 150 µM; for `O=C(O)c1cc(/C=C/c2ccc(S(=O)(=O)Nc3ccccn3)cc2)ccc1O`: 70 µM. Regarding `O=C(O)c1cc(C#Cc2ccc(S(=O)(=O)Nc3ccccn3)cc2)ccc1O`, half-maximal inhibition (IC50) required 30 µM. The value for `N[C@@H](C(=O)O)c1ccc(C(=O)O)cc1` was greater than 1000 µM; that for `O=C(O)c1cccc(CCc2ccc(S(=O)(=O)Nc3ccccn3)cc2)c1` was 920 µM; that for `O=C(O)c1cccc(C#Cc2ccc(S(=O)(=O)Nc3ccccn3)cc2)c1` was 75 µM. The same measure for `O=C(O)c1cc(/N=N/c2ccccc2)ccc1O`: 200 µM.
